According to ChEMBL document CHEMBL1629450, “Design, synthesis, and evaluation of dibenzo[c,h][1,6]naphthyridines as topoisomerase I inhibitors and potential anticancer agents” (J Med Chem, 2010):
Values belong to the compound of their own block, whether it stands above or below them. The source made the active and inactive calls. The rule behind the calls is not given here.

Experiments:
[1] = target: T1, DNA topoisomerase 1 (Homo sapiens) (UniProt P11387); assay: Inhibition of human topoisomerase 1 assessed as induction of DNA damage using 161 base-pair fragment form pBluescript SK(-) phagemid DNA substrate by DNA cleavage assay
T1 sequence (whole entry): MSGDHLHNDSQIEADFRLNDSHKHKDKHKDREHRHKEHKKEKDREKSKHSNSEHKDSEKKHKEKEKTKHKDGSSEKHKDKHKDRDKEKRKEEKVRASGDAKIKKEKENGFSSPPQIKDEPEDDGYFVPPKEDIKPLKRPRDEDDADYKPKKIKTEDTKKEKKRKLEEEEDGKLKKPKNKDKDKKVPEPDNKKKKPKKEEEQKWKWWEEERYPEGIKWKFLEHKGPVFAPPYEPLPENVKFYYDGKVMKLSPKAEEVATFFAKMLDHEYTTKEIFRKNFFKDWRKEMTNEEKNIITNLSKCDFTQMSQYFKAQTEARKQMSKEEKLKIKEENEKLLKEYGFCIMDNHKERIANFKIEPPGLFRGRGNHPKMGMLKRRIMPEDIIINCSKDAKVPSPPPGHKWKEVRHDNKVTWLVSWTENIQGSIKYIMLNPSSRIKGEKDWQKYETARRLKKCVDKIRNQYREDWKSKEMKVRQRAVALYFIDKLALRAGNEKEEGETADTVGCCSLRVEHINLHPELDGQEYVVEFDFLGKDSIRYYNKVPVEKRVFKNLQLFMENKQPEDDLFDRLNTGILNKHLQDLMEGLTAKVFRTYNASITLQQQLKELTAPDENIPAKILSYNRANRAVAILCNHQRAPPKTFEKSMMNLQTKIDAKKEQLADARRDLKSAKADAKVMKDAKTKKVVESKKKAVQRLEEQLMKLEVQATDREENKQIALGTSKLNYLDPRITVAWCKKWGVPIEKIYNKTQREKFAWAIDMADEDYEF
Summary of the method: (§1)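 Baculovirus-purified human recombinant Top1 with 161 bp PvuII/HindIII fragment of pBluescript SK(-), 3'-end labeled at HindIII site with [α-32P]-dGTP by Klenow fill-in (~50 000 dpm/reaction). Incubated with drug, four 10-fold dilutions from 100 μM, 30 min at 22 °C. Stopped with 0.5% SDS (final), resolved on denaturing 16% polyacrylamide/7 M urea gels. Cleavage scored semiquantitatively.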

[2] = Antiproliferative activity against human RPMI18226 cells after 48 hrs by SRB assay; type: functional; conditions: RPMI18226, 48 h
[3] = Solubility of the compound in methanol solvent; type: physicochemical
DU-145 = assay: Antiproliferative activity against human DU145 cells after 48 hrs by SRB assay; type: functional; conditions: DU-145, 48 h
HCT-116 = assay: Antiproliferative activity against human HCT116 cells after 48 hrs by SRB assay; type: functional; conditions: HCT-116, 48 h
[4] = target: T1, DNA topoisomerase 1 (Homo sapiens); assay: Inhibition of human topoisomerase 1 assessed as induction of DNA cleavage at base-pair 97 using 161 base-pair fragment form pBluescript SK(-) phagemid DNA substrate by DNA cleavage assay; summary of the method: as §1
[5] = target: T1, DNA topoisomerase 1 (Homo sapiens); assay: Inhibition of human topoisomerase 1 assessed as induction of DNA cleavage at base-pair 119 using 161 base-pair fragment form pBluescript SK(-) phagemid DNA substrate by DNA cleavage assay; summary of the method: as §1
[6] = Solubility of the compound in dimethyl sulfoxide solvent; type: physicochemical
SN12C = assay: Antiproliferative activity against human SN12C cells after 48 hrs by SRB assay; type: functional
UO-31 = assay: Antiproliferative activity against human UO31 cells after 48 hrs by SRB assay; type: functional; conditions: UO-31, 48 h
MCF7 = assay: Antiproliferative activity against human MCF7 cells after 48 hrs by SRB assay; type: functional; conditions: MCF7, 48 h
HOP-62 = assay: Antiproliferative activity against human HOP62 cells after 48 hrs by SRB assay; type: functional; conditions: HOP-62, 48 h
UACC-62 = assay: Antiproliferative activity against human UACC62 cells after 48 hrs by SRB assay; type: functional; conditions: UACC-62, 48 h
SF-539 = assay: Antiproliferative activity against human SF539 cells after 48 hrs by SRB assay; type: functional; conditions: SF-539, 48 h
[7] = Solubility of the compound in chloroform solvent; type: physicochemical
IGROV-1 = assay: Antiproliferative activity against human IGROV1 cells after 48 hrs by SRB assay; type: functional; conditions: IGROV-1, 48 h
[8] = Antiproliferative activity against human OVACR3 cells after 48 hrs by SRB assay; type: functional; conditions: OVACR3, 48 h
COLO 205 = assay: Antiproliferative activity against human COLO205 cells after 48 hrs by SRB assay; type: functional; conditions: COLO 205, 48 h
K562 = assay: Antiproliferative activity against human K562 cells after 48 hrs by SRB assay; type: functional; conditions: K562, 48 h

Compound: COc1cc2c(Cl)nc3c4ccccc4nc(Cl)c3c2cc1OC
inhibition [1]: inactive

Compound: COc1cc2c(=O)n(CCCO)c3c4ccccc4[nH]c(=O)c3c2cc1OC
inhibition [1]: inactive

solubility [3]: soluble | GI50 (DU-145): 10.5 µM | GI50 (HCT-116): 4.16 µM | inhibition [4]: Active | inhibition [5]: Active | solubility [6]: soluble | GI50 (MCF7): 0.4 µM | solubility [7]: soluble | GI50 (COLO 205): 0.33 µM | GI50 (K562): 0.2 µM
Compound: COc1cc2c(=O)n(CCCN3CCOCC3)c3c4ccccc4nc(Cl)c3c2cc1OC
inhibition [1]: Active | GI50 [2]: 0.1 µM | GI50 (SN12C): 13.2 µM | GI50 (UO-31): 0.02 µM | GI50 (HOP-62): 4.7 µM | GI50 (UACC-62): 6.8 µM | GI50 (SF-539): 12.3 µM | GI50 (IGROV-1): 0.03 µM | GI50 [8]: 6.3 µM

Compound: COc1cc2c(OC)nc3c4ccccc4nc(OC)c3c2cc1OC
inhibition [1]: inactive

solubility [3]: soluble | inhibition [4]: Active | solubility [6]: soluble | solubility [7]: soluble
Compound: COc1cc2c(=O)n(C)c3c4ccccc4nc(Cl)c3c2cc1OC
inhibition [1]: Active

Compound: COc1cc2c(=O)n(C)c3c4ccccc4[nH]c(=O)c3c2cc1OC
inhibition [1]: inactive

Compound: C=CCn1c(=O)c2cc(OC)c(OC)cc2c2c(=O)[nH]c3ccccc3c21
inhibition [1]: inactive

GI50 (DU-145): 4.8 µM | GI50 (HCT-116): 11.5 µM | GI50 (MCF7): 1.9 µM | GI50 (COLO 205): > 100 µM | GI50 (K562): 6 µM
Compound: COc1cc2c3c(n(C)c(=O)c2cc1OC)-c1cc2c(cc1C3=O)OCO2
GI50 [2]: > 100 µM | GI50 (SN12C): 25.7 µM | GI50 (UO-31): 1.7 µM | GI50 (HOP-62): 2.8 µM | GI50 (UACC-62): 0.6 µM | GI50 (SF-539): 1.7 µM | GI50 (IGROV-1): 0.01 µM | GI50 [8]: 22.4 µM
